This note sets out measurements from ChEMBL document CHEMBL4184291, “Discovery of N-arylpyrroles as agonists of GPR120 for the treatment of type II diabetes” (Bioorg Med Chem Lett, 2018).

The test system of data set [1] is Mus musculus. The data set can be described thus: Antiobesity activity in diet-induced obesity C57Bl6/J mouse model assessed as final insulin level in plasma at 10 mg/kg bid for 15 days measured on day 15 post 6 hrs fasting (reference value: 7304 +/- 2967 pg/ml). The data set is classed as functional.
The nature of data set [2]: Cmax in guinea pig at 22.4 mg/kg. The format is ADME, organism-based, Cavia porcellus. On the set-up: dose 22.4 mg/kg. Particulars: in vivo.
Data set [3] deals with Cavia porcellus. In words: Cardiotoxicity in guinea pig assessed as effect on heart rate at 22.4 mg/kg. Particulars: in vivo. The data set is classed as toxicity, organism-based.
The nature of data set [4]: Volume of distribution at steady state in mouse at 1.15 mg/kg, iv by LC-MS/MS analysis. The data set is classed as ADME, organism-based. The settings on record: in vivo, read-out: Vdss.
The test system of data set [5] is Cavia porcellus. In words: Cardiotoxicity in guinea pig assessed as decrease in mean arterial blood pressure at 22.4 mg/kg. The data set is classed as toxicity, organism-based. On the set-up: scale not given: the % may be the effect or the level left. Particulars: in vivo.
Data set [6] is filed under the species Mus musculus. In words: Selectivity ratio of EC50 for mouse GPR40 to EC50 for recombinant mouse GPR120 expressed in HEK293 cells. The data set is classed as cell-based.
Data set [7] concerns Mus musculus. In words: Antiobesity activity in diet-induced obesity C57Bl6/J mouse model assessed as change in plasma insulin level at 10 mg/kg qd for 15 days measured on day 15 post 6 hrs fasting. The format is functional.
Data set [8] deals with Mus musculus. The data set can be described thus: Oral bioavailability in mouse at 14.6 mg/kg by LC-MS/MS analysis. The format is ADME, organism-based. The settings on record: in vivo.
For data set [9], the system named is Mus musculus. The data set can be described thus: Antiobesity activity in diet-induced obesity C57Bl6/J mouse model assessed as change in plasma glucose level at 10 mg/kg qd for 15 days measured on day 15 post 6 hrs fasting. The data set is classed as functional.
Data set [10] concerns Mus musculus. In words: Antidiabetic activity in diet-induced obese C57Bl/6 mouse model assessed as change in plasma glucose AUC at 1 mg/kg, po administered 30 mins prior to glucose challenge measured up to 90 mins post dose by OGTT. The format is functional. In short, it runs like this:
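Diet-induced obese mice dosed orally at 0.1–3.0 mg/kg 30 min before an oral glucose load (time 0). Glucose followed from 30 min pre-glucose to 90 min post-glucose. Saxagliptin 1 mg/kg was the positive control.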

Data set [11] relates to Mus musculus. The data set can be described thus: Antiobesity activity in diet-induced obesity C57Bl6/J mouse model assessed as basal insulin level in plasma at 10 mg/kg qd for 15 days measured on day 15 post 6 hrs fasting (reference value: 16959 +/- 4943 pg/ml). The format is functional.
The subject of data set [12] is Mus musculus. In words: Antiobesity activity in diet-induced obesity C57Bl6/J mouse model assessed as final glucose level in plasma at 10 mg/kg bid for 15 days measured on day 15 post 6 hrs fasting (reference value: 184 +/- 30 mg/dL). The data set is classed as functional.
The subject of data set [13] is Cavia porcellus. In words: Cardiotoxicity in guinea pig assessed as effect on body temperature at 22.4 mg/kg. The format is toxicity, organism-based. The settings on record: in vivo.
Data set [14] concerns Mus musculus. In words: Antiobesity activity in diet-induced obesity C57Bl6/J mouse model assessed as final insulin level in plasma at 10 mg/kg qd for 15 days measured on day 15 post 6 hrs fasting (reference value: 7304 +/- 2967 pg/ml). The data set is classed as functional.

Take `O=C(O)CCc1cc(F)c(OCc2c(C(F)(F)F)ccn2-c2ccc(Cl)cc2)c(F)c1`: the Activity is 6225 pg/mL in the data set on Mus musculus [1]; “Non-Toxic” in the data set with Cavia porcellus [3]; 10% in the data set on Cavia porcellus [5]; 457 pg/mL in the data set on Mus musculus [7]; -23.7 mg/dL in the data set on Mus musculus [9]; -54% in the data set on Mus musculus [10]. The Activity in the data set on Mus musculus [11] was 17395 pg/mL; in the data set with Mus musculus [12] it was 170 mg/dL; in the data set on Cavia porcellus [13], “Non-Toxic”; with Mus musculus [14], 7756 pg/mL. In [2], the concentration peaked (Cmax) at 105 µg/mL. The Vd in data set [4] was found to be 1.14 L/kg. The Ratio EC50 in the data set listed under Mus musculus [6] turned out to be 18. This compound showed a F in the data set with Mus musculus [8] of 166%.
